In one series the test system is Vero. Description: Cytotoxicity against african green monkey Vero cells upto 50 uM by neutral red assay. It is filed as cell-based. The following applies: chlorocebus sabaeus. Put shortly:
(§1)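 Neutral red uptake assay. Purified compounds were tested up to 50 μM and the methanol extract up to 50 μg/mL. The panel was normal Vero monkey kidney fibroblasts and LLC-PK11 pig kidney epithelial cells, plus solid tumour lines HepG2, SK-MEL, KB, BT-549 and SK-OV-3.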

The nature of series [1]: Cytotoxicity against pig LLC-PK11 cells upto 50 uM by neutral red assay. It is filed as cell-based, Sus scrofa. Put shortly:
as §1

Series [2] deals with SW1353. Description: Cytotoxicity against human SW1353 cells by neutral red assay. The class given is cell-based.
The target in series [3] is Transcription factor Sp1 (Homo sapiens) (UniProt P08047). Description: Inhibition of SP1-dependent luciferase expression. Put shortly:
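Counter-screen in SW1353 cells for inhibition of luciferase expression from a control plasmid driven by Sp-1. It runs alongside the PMA-induced NF-κB transcription assay to exclude nonspecific or cytotoxic effects.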

The test system of the next series is HepG2. Briefly: Cytotoxicity against human HepG2 cells upto 50 uM by neutral red assay. It is filed as functional, cell-based. Put shortly: as §1
In the next series the test system is SK-MEL. Briefly: Cytotoxicity against human SK-MEL cells upto 50 uM by neutral red assay. It is filed as functional, cell-based. Put shortly:
as §1

In another series the test system is KB. Description: Cytotoxicity against human KB cells upto 50 uM by neutral red assay. It is filed as functional, cell-based. In outline:
as §1

In a further series the test system is BT-549. Description: Cytotoxicity against human BT549 cells upto 50 uM by neutral red assay. The class given is functional, cell-based. In outline: as §1
The next series deals with SK-OV-3. Description: Cytotoxicity against human SKOV3 cells upto 50 uM by neutral red assay. It is filed as functional, cell-based. Put shortly:
as §1

Series [4] concerns SW1353. Briefly: Antiinflammatory activity in PMA-stimulated human SW1353 cells assessed as inhibition of NF-kappaB activation. The class given is functional, cell-based. Put shortly: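 SW1353 cells were stimulated with PMA, and inhibition of NF-κB-mediated transcription was scored as IC50. Parthenolide was the positive control. Specificity was checked against a Sp-1-dependent luciferase control plasmid.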

The subject of series [5] is HL-60. Briefly: Antioxidant activity in human HL60 cells assessed as inhibition of relative oxygen species generation by DCFH-DA method. The class given is functional, cell-based. In outline: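 Intracellular reactive oxygen species generation was measured in myelomonocytic HL-60 cells by the DCFH-DA method. IC50 values were derived, and vitamin C served as positive control. Cytotoxicity in HL-60 cells was checked up to 62.5 μM within this assay.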

Series [6] has as its system HL-60. Briefly: Cytotoxicity against human HL60 cells by neutral red assay. The class given is cell-based.

The IC50 is the point on the concentration scale where inhibition reaches its midpoint.

Activity calls are given as the source filed them. No cut-off for these calls is given here.

Transcription factor Sp1 (Homo sapiens), sequence (P08047 whole entry): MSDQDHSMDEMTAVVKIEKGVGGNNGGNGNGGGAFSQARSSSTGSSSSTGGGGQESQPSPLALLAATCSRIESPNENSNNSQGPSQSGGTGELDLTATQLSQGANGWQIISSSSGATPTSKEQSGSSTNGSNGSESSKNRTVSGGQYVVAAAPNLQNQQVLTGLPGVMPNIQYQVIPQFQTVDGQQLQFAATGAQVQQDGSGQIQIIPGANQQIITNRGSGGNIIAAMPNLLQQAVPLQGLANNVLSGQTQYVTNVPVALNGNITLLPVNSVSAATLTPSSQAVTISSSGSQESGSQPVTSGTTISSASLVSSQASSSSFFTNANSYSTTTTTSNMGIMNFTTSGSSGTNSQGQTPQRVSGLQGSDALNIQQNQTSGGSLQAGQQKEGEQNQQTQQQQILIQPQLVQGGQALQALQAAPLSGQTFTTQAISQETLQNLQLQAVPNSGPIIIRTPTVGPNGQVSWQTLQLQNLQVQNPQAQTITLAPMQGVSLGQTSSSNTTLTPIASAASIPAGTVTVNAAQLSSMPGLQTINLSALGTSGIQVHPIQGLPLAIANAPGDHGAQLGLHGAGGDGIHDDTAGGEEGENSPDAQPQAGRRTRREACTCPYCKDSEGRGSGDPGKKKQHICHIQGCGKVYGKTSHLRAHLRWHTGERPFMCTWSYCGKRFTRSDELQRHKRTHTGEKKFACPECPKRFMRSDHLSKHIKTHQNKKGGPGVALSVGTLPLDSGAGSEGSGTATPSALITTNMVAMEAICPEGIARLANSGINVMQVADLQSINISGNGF

Take `C[C@H]1[C@H](C)CC[C@]2(C(=O)O)CC[C@]3(C)C(=CC[C@@H]4[C@@]5(C)CC[C@H](O)C(C)(C)[C@@H]5CC[C@]43C)[C@H]12` [URSOLIC ACID]: the Activity result (with Vero; in series [1]; in the series with SW1353 [2]) was “Non-toxic” throughout. Also, the result (in series [3]; in the series with HepG2; in the series on SK-MEL; in the series with KB; in the series on BT-549; in the series on SK-OV-3) was inactive.
Turning to `CCCCCCCCCCCCCCCC(=O)O` [PALMITIC ACID], the Activity result (with Vero; in series [1]; with SW1353 [2]) was “Non-toxic” throughout. Further, the result (in series [3]; in the series with HepG2; with SK-MEL; with KB; with BT-549; in the series with SK-OV-3) was inactive.
For `COc1ccccc1-c1cc(=O)c2c(O)cc(O)c(OC)c2o1`, the Activity result (in the series on Vero; in series [1]; in the series with SW1353 [2]) was “Non-toxic” throughout. The result (in series [3]; with HepG2; with SK-MEL; in the series on KB; with BT-549; in the series on SK-OV-3) was inactive.
For the compound `C=C1C(=O)O[C@@H]2C3O[C@]3(C)CC/C=C(\C)CC[C@@H]12` (some centres not stated), the IC50 with SW1353 [4] amounted to 4.1 µM.
Consider `O=C1O[C@H]([C@@H](O)CO)C(O)=C1O` [ASCORBIC ACID], for which, in the series on HL-60 [5] (Homo sapiens, HL-60, read-out: IC50), the IC50 amounted to 0.01 µM.
Regarding `CC(C)=CC(=O)O[C@H]1C(=O)c2cc3ccc(=O)oc3cc2OC1(C)C` [SCUTEFLORIN A], the Activity result (with Vero; in series [1]; in the series on SW1353 [2]) was “Non-toxic” throughout. Besides, the result (in series [3]; with HepG2; with SK-MEL; with KB; with BT-549; in the series on SK-OV-3) was inactive.
Regarding `COc1c(O)cc2oc(-c3ccccc3)cc(=O)c2c1O` [OROXYLIN A], the results for the IC50 entry in the series on HL-60 [5] (hl-60) and with SW1353 [4] were “Not Active” and over 50 µM, respectively. The Activity result (in the series on Vero; in series [1]; in the series on SW1353 [2]) was “Non-toxic” throughout. Moreover, the outcome (in series [3]; in the series on HepG2; in the series on SK-MEL; with KB; in the series on BT-549; with SK-OV-3) was inactive.
For the compound `CC[C@H](CC[C@@H](C)[C@H]1CC[C@H]2[C@@H]3CC=C4C[C@@H](O)CC[C@]4(C)[C@H]3CC[C@]12C)C(C)C` [BETA-SITOSTEROL], the Activity result (in the series with Vero; in series [1]; in the series on SW1353 [2]) was “Non-toxic” in each case. Also, the outcome (in series [3]; in the series with HepG2; with SK-MEL; with KB; with BT-549; with SK-OV-3) was inactive.
Take `CC[C@H](CC[C@@H](C)[C@H]1CC[C@H]2[C@@H]3CC=C4C[C@@H](O[C@@H]5O[C@H](CO)[C@@H](O)[C@H](O)[C@H]5O)CC[C@]4(C)[C@H]3CC[C@]12C)C(C)C` [SITOGLUSIDE]: the Activity result (with Vero; in [1]; in the series with SW1353 [2]) was “Non-toxic” each time. Besides, the outcome (in series [3]; with HepG2; in the series with SK-MEL; with KB; with BT-549; with SK-OV-3) was inactive.
With `O=c1cc(-c2ccccc2)oc2cc(O)cc(O)c12` [CHRYSIN], the IC50 result in the series on HL-60 [5] (hl-60) was “Not Active”; in the series with SW1353 [4] it was 33 µM. Further, the Activity result (in the series on Vero; in [1]; with SW1353 [2]) was “Non-toxic” each time. Further, the outcome (in series [3]; in the series with HepG2; in the series with SK-MEL; in the series on KB; in the series on BT-549; in the series on SK-OV-3) was inactive.
For `COc1c(O)cc(O)c2c(=O)cc(-c3ccccc3)oc12` [WOGONIN], the 50% inhibitory concentration (IC50) in the series on SW1353 [4] amounted to 39 µM. Also, the Activity result with Vero is “Non-toxic”; in series [1], “Non-toxic”; in the series with HL-60 [6] it was “Not Active”; in the series with SW1353 [2] it was “Non-toxic”. Further, the outcome (in series [3]; in the series with HepG2; in the series on SK-MEL; in the series on KB; in the series on BT-549; with SK-OV-3) was inactive.
For the compound `C/C=C(/C)C(=O)O[C@H]1C(=O)c2cc3ccc(=O)oc3cc2OC1(C)C` [SCUTEFLORIN B], the Activity entry (in the series with Vero; in series [1]; in the series on SW1353 [2]) was “Non-toxic” throughout. Moreover, the outcome (in series [3]; in the series on HepG2; in the series with SK-MEL; in the series on KB; with BT-549; in the series with SK-OV-3) was inactive.
For `C=C(C)[C@@H]1CC[C@]2(C)CC[C@]3(C)[C@H](CC[C@@H]4[C@@]5(C)CC[C@H](O)C(C)(C)[C@@H]5CC[C@]43C)[C@@H]12` [LUPEOL], the Activity entry (in the series on Vero; in [1]; in the series on SW1353 [2]) was “Non-toxic” throughout. Moreover, the outcome (in series [3]; in the series with HepG2; in the series with SK-MEL; with KB; with BT-549; in the series with SK-OV-3) was inactive.
Regarding `C[C@@H]1CC[C@]2(C(=O)O)CC[C@]3(C)C(=CC[C@@H]4[C@@]5(C)CC[C@H](O)C(C)(C)[C@@H]5CC[C@]43C)[C@@H]2[C@]1(C)O` [POMOLIC ACID], the Activity result (in the series with Vero; in [1]; in the series on SW1353 [2]) was “Non-toxic” in each case. Moreover, the result (in series [3]; in the series with HepG2; in the series on SK-MEL; in the series on KB; with BT-549; in the series with SK-OV-3) was inactive.
Regarding `O=C1C[C@@H](c2ccccc2)Oc2cc(O)cc(O)c21` [PINOCEMBRIN], the Activity result (in the series on Vero; in [1]; in the series on SW1353 [2]) was “Non-toxic” in each case. Also, the outcome (in [3]; with HepG2; with SK-MEL; in the series on KB; in the series with BT-549; with SK-OV-3) was inactive.
Turning to `CC(C)=CC(=O)O[C@H]1Cc2cc3ccc(=O)oc3cc2OC1(C)C` [DECURSIN], the Activity entry (in the series with Vero; in series [1]; in the series with SW1353 [2]) was “Non-toxic” each time. For the same compound, the outcome (in series [3]; with HepG2; in the series on SK-MEL; in the series with KB; in the series with BT-549; in the series with SK-OV-3) was inactive.
For the compound `CC1(C)CC[C@]2(C(=O)O)CC[C@]3(C)C(=CC[C@@H]4[C@@]5(C)CC[C@@H](O)[C@](C)(CO)[C@@H]5CC[C@]43C)[C@@H]2C1` [SCUTELLARIC ACID], the Activity entry (in the series with Vero; in series [1]; in the series with SW1353 [2]) was “Non-toxic” each time. Also, the result (in series [3]; in the series with HepG2; in the series with SK-MEL; with KB; with BT-549; in the series on SK-OV-3) was inactive.
Regarding `COc1c(O)cc2c(c1O)C(=O)C[C@@H](c1ccccc1)O2` [DIHYDROOROXYLIN A], the Activity result (with Vero; in [1]; in the series with SW1353 [2]) was “Non-toxic” each time. Further, the outcome (in series [3]; with HepG2; in the series with SK-MEL; in the series on KB; in the series with BT-549; with SK-OV-3) was inactive.

Values taken from ChEMBL document CHEMBL1152395, “Scuteflorins A and B, dihydropyranocoumarins from Scutellaria lateriflora” (J Nat Prod, 2009).
